In ChEMBL document CHEMBL1155748, “New jatrophane diterpenoid esters from Euphorbia turczaninowii” (J Nat Prod, 2001):
Converted amounts (≈) assume the structure as drawn.

Legend:
Mus musculus [1] = organism: Mus musculus; experiment: Toxicity in mouse assessed as irritant dose causing ear redness after 24 hours by inflammation assay; format: organism-based; settings: in vivo
Outline: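 Compound applied to the mouse ear as an acetone (Me2CO) solution. Ear redness was scored 4 and 24 h after application. […] TPA served as the reference irritant.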

B16 = experiment: Cytotoxicity against mouse B16 cells by MTT assay; format: functional, cell-based
Mus musculus [2] = organism: Mus musculus; experiment: Toxicity in mouse assessed as irritant dose causing ear redness after 4 hours by inflammation assay; format: organism-based; settings: in vivo
Outline: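 Test solution in Me2CO applied to the mouse ear; ear redness scored 4 and 24 h after application. […] TPA (12-O-tetradecanoylphorbol 13-acetate) run as reference irritant.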

Compound | ID50 (Mus musculus [1]) | IC50 (B16) | ID50 (Mus musculus [2])
C=C1[C@H](OC(C)=O)[C@@H](OC(C)=O)[C@@H](OC(C)=O)C(C)(C)/C=C/[C@H](C)C(=O)[C@@]2(OC(C)=O)C[C@@](C)(OC(=O)c3ccccc3)[C@H](OC(C)=O)[C@@H]2[C@H]1OC(C)=O | > 100 µg | > 5 µg/mL | –
C=C1[C@H](OC(C)=O)[C@H]2[C@@H](OC(C)=O)[C@@H](C)C[C@]2(OC(C)=O)C(=O)[C@@H](C)/C=C/C(C)(C)C(=O)[C@H](OC(C)=O)[C@H]1OC(=O)c1ccccc1 | > 100 µg | – | –
CC[C@]1(O)C[C@@H]2CN(CCc3c([nH]c4ccccc34)[C@@](C(=O)OC)(c3cc4c(cc3OC)N(C)[C@H]3[C@@](O)(C(=O)OC)[C@H](OC(C)=O)[C@]5(CC)C=CCN6CC[C@]43[C@@H]65)C2)C1 [VINBLASTINE] | – | 3.6 µg/mL (≈ 4.44 µM) | –
C=C1[C@H](OC(=O)c2ccccc2)[C@@H](OC(C)=O)[C@@H](OC(C)=O)C(C)(C)/C=C/[C@H](C)C(=O)[C@@]2(OC(C)=O)C[C@@](C)(OC(C)=O)[C@H](OC(C)=O)[C@@H]2[C@H]1OC(C)=O | > 100 µg | > 5 µg/mL | –
C=C1[C@H](OC(C)=O)[C@H]2[C@@H](OC(C)=O)[C@@H](C)C[C@]2(OC(C)=O)C(=O)[C@@H](C)/C=C/C(C)(C)C(=O)[C@H](OC(C)=O)[C@H]1OC(C)=O | > 100 µg | – | –
CCCCCCCCCCCCCC(=O)O[C@@H]1[C@@H](C)[C@@]2(O)[C@@H](C=C(CO)C[C@]3(O)C(=O)C(C)=C[C@@H]23)[C@@H]2C(C)(C)[C@]12OC(C)=O [PHORBOL MYRISTATE ACETATE] | 0.0085 µg | – | 0.012 µg
C=C1[C@H](OC(C)=O)[C@H]2[C@@H](OC(C)=O)[C@](C)(OC(=O)c3ccccc3)C[C@]2(OC(C)=O)C(=O)[C@@H](C)/C=C/C(C)(C)C(=O)[C@H](OC(C)=O)[C@H]1OC(C)=O | > 100 µg | – | –
C=C1[C@H](OC(=O)c2ccccc2)[C@@H](OC(C)=O)[C@@H](OC(C)=O)C(C)(C)/C=C/[C@H](C)C(=O)[C@@]2(OC(C)=O)C[C@H](C)[C@H](OC(C)=O)[C@@H]2[C@H]1OC(C)=O | > 100 µg | – | –
